Assay outcomes: PubChem BioAssay, Sanford-Burnham Center for Chemical Genomics
SENP8 block-1 – inhibitors of human SENP8 protease; hit rate 1.2% among 330,000; inhibition, % at 10 µM; purified SENP8, Z-RLRGG-aminoluciferin cleavage, luminescence; in the data active = inhibition above about 50%
Target sequence (Q96LD8 whole entry, looked up): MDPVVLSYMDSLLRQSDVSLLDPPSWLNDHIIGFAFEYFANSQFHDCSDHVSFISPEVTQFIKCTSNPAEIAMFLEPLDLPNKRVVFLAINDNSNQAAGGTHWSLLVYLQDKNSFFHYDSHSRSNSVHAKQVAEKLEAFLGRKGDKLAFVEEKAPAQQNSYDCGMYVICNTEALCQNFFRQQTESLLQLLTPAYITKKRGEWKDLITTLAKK
SENP1 inh – SENP1 (human) catalytic domain inhibition. hit rate 0.21% among 360,000. AID 624204. recombinant SENP1 catalytic domain, CyPet-SUMO1-YPet FRET cleavage. inhibition, % at 10 µM;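 active = inhibition at least 30% at 10 µM, raw YFP signal under a set limit, fluorescence ratio 0.5 to 1.5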;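 also: 0% = enzyme with DMSO and 100% = no enzyme wells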
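system = hSENP1 catalytic domain, recombinant | reagent = SFCypet-SUMO1-SFYpet substrate at 25 nM | doses = one dose per compound, 10 µM, 0.5% DMSO | incubation = enzyme reaction for 50 min at room temperature, dark | measured by = FRET, CFP and YFP emission | controls = no-enzyme low, enzyme-DMSO high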
SENP8 block-2 – blocks human SENP8 cleavage of Nedd8 substrate. Q96LD8. recombinant SENP8, Nedd8 substrate fluorescence. inhibition, % at 20 µM. hit rate 0.64% among 360,000. AID 602440; in the data active = inhibition mostly above about 40%, no sharp cut-off; inactive = mostly below about 27%
SENP7 block – SENP7 protease inhibition; recombinant SENP7, Z-RLRGG-aminoluciferin luminescence, 40 min; inhibition, % at 5 µM; hit rate 1.5% among 330,000;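 active = inhibition above about 50% at the single test dose, limit read from the data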;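 also: plate controls were DMSO with enzyme for no effect and no enzyme buffer wells for full effect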
Target sequence (Q9BQF6 706-1050 limits assumed): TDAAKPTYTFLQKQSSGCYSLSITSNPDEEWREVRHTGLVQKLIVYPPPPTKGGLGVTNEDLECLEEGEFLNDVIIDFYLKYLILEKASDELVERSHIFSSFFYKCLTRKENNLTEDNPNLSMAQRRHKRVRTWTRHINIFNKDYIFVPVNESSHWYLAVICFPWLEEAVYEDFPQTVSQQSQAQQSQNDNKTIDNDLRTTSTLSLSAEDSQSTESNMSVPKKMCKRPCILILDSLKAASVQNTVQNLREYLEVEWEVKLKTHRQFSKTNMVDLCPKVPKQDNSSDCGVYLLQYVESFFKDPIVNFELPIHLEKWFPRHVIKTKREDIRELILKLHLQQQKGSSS
SENP6 inh – blocks the human protease SENP6; hit rate 1.8% among 330,000; inhibition, % at 10 µM; Recombinant SENP6 catalytic domain, aminoluciferin luminescence; Q9GZR1; AID 2599;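 active = inhibition above about 50% at the single tested dose, limit read from the data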;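 also: plate controls were DMSO wells with enzyme for no effect and DMSO wells lacking enzyme for full effect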
SENP8 confirm – confirmation of human SENP8 protease inhibitors; shares compounds with SENP7 block; Recombinant SENP8, Z-RLRGG-aminoluciferin luminescence, 60 min; inhibition, % at 12.5 µM; hit rate 40% among 6,200;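 active = mean inhibition across replicates above about 50%, limit read from the data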
SENP6 conf – human SENP6 inhibition, confirmed. shares compounds with SENP7 block. recombinant SENP6, Z-RLRGG-aminoluciferin luminescence. inhibition, % at 12.5 µM. hit rate 58% among 6,200. AID 488915
SENP7 conf – human SENP7 inhibition, confirmed. shares compounds with SENP7 block. recombinant SENP7, Z-RLRGG-aminoluciferin luminescence, 40 min. inhibition, % at 12.5 µM. hit rate 69% among 6,200
Casp3 select – caspase-3 inhibition (SENP selectivity assay); shares compounds with SENP7 block; purified caspase-3, Z-DEVD-aminoluciferin luminescence, 60 min; inhibition, % at 12.5 µM; hit rate 60% among 6,200; AID 488918;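 active = mean inhibition above about 50%, limit read from the data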;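 also: plate controls were enzyme with DMSO for no effect and wells without caspase-3 for full effect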
Target sequence (P42574 28-227 limits assumed): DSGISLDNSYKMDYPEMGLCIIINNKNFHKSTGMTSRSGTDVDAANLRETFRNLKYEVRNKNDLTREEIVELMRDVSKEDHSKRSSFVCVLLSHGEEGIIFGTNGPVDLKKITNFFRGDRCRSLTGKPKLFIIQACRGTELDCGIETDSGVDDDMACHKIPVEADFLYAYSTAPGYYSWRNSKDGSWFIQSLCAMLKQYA
Luc interf – counter-screen for SENP inhibitors: luminescence interference | shares compounds with SENP7 block | hit rate 39% among 6,200 | inhibition, % at 12.5 µM | Pre-incubated SENP8/Z-RLRGG-aminoluciferin, luciferase luminescence interference;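 active = mean inhibition above about 50% when retested at one dose, limit read from the data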;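 also: plate controls were DMSO wells with completed reaction for no effect and substrate without enzyme for full effect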
Active calls of the source: *; x = not tested or not shown. An excerpt weighted towards active compounds, which were near 2.5% of everything screened.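 The calls were made as follows, unless noted: active = mean inhibition above about 50% in the one-dose retest (limit read from the data); inactive = the rest.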

SMILES | SENP8 block-1 | SENP1 inh | SENP8 block-2 | SENP7 block | SENP6 inh | SENP8 confirm | SENP6 conf | SENP7 conf | Casp3 select | Luc interf
CC(Nc1cc(N2CCNCC2)ccc1[N+](=O)[O-])c1ccccc1 (centres undefined) | -6.5 | 4.5 | 35.3 | -4.0 | -2.7 | x | x | x | x | x
COc1ccc(C(=O)N/C(=C/c2cccs2)C(=O)N2CCN(C)CC2)cc1 | x | -1.0 | 11.1 | x | x | x | x | x | x | x
O=C(Nc1ccc(N2CCCC2)cc1)c1ccc(Br)o1 | 4.7 | -3.0 | 8.2 | 6.7 | 11.2 | x | x | x | x | x
COc1ccc(-c2nc(C#N)c(N3CCCCC3)o2)cc1 | -7.1 | 2.5 | -303.8 | -0.3 | -8.8 | x | x | x | x | x
c1ccc(Nc2nc(-c3ccccc3)ns2)cc1 | 60.5* | -0.6 | 10.1 | 83.4* | 76.9* | -5.4 | 52.6* | 91.7* | 46.6 | 8.2
CCOc1ccccc1C(=O)Nc1cccc(-c2ccc(N3CCOCC3)nn2)c1 | 55.4* | -1.4 | -15.4 | 70.2* | 78.3* | 23.8 | 67.8* | 89.2* | 62.7* | 16.9
O=C(CN1CCc2ccccc2C1)Nc1ccc(Br)cc1 | 1.5 | 1.1 | 15.9 | 2.8 | 1.7 | x | x | x | x | x
O=C(O)c1ccc(-c2nc(-c3ccc(Cl)c(Cl)c3)cs2)cc1 | 73.8* | 1.4 | -94.6 | 78.6* | 85.5* | 89.7* | 92.3* | 93.7* | 72.1* | 68.3*
COc1cc(/C=C2\SC(=O)NC2=O)ccc1Oc1ccc([N+](=O)[O-])cc1[N+](=O)[O-] | -3.4 | 4.3 | 17.2 | 4.6 | 4.6 | x | x | x | x | x
CC1CCCN(CCCNC(=O)c2coc3nc4ccccc4nc23)C1 (centres undefined) | 59.3* | -11.8 | -403.4 | 50.6* | 80.8* | 73.4* | 65.7* | 86.1* | 88.6* | 75.4*
CCOC(=O)CNC(=O)CSc1nnc(NC(=O)c2ccc(C)cc2)s1 | -6.3 | 1.9 | -11.4 | 30.1 | -14.2 | x | x | x | x | x
O=C(Nc1ccc2c(c1)OCO2)c1ccc(Br)o1 | 58.0* | 2.5 | 10.5 | 7.1 | 64.6* | 10.5 | 65.4* | 89.9* | 82.4* | 67.1*
CCOC(=O)C(=O)Nc1ccc(OCc2ccccc2)cc1 | -21.3 | -2.4 | 11.0 | 14.2 | -65.8 | x | x | x | x | x
Cc1ccc(NC(CC(=O)c2ccccc2)c2ccc(F)cc2)cc1 (centres undefined) | -2.7 | 0.4 | 1.9 | -0.1 | -3.0 | x | x | x | x | x
Fc1cccc(Cl)c1/C=C/c1cnc2ccccc2n1 | 96.2* | -20.3 | -83.9 | 10.5 | 96.4* | 13.0 | 84.0* | 66.2* | 57.8* | 74.1*
CCN(CC)CCCCNc1ncc2cc(-c3cc(OC)cc(OC)c3)c(NC(=O)NC(C)(C)C)nc2n1 | 5.4 | -75.8 | -391.8 | -1.5 | -2.6 | x | x | x | x | x
Cc1cc(N)ccc1-n1nc2ccccc2n1 | -5.0 | 0.5 | -413.9 | 1.9 | -16.6 | x | x | x | x | x
CCN(CC)CCOc1ccc(C=NNc2nc3c([nH]2)c(=O)n(C)c(=O)n3C)cc1 | x | -2.1 | -102.3 | x | x | x | x | x | x | x
Cc1csc(NC(=O)c2ccc(N3CCCC3=O)cc2)n1 | 62.8* | 1.0 | -19.0 | 79.1* | 77.0* | 18.3 | 22.7 | 62.9* | 84.8* | 36.8
C=CCn1c(NC(=O)c2ccc(Br)o2)c(S(=O)(=O)c2ccccc2)c2nc3ccccc3nc21 | 42.4 | -23.8 | -275.5 | 1.6 | 72.7* | 13.3 | 32.4 | 20.0 | 6.0 | 4.2
O=C(COc1ccccc1)Nc1ccc(Cl)cn1 | -13.4 | 0.8 | 8.2 | 6.0 | 0.1 | x | x | x | x | x
CN(C)CCCNc1cc(O)c2ncccc2c1 | 48.0 | 7.7 | -12.4 | 44.3 | 73.7* | 19.0 | 62.1* | 24.7 | 89.7* | -7.4
O=C(CNc1cccc2ccccc12)N/N=C/C(Br)=C/c1ccccc1 | 55.5* | -14.2 | -47.6 | 39.1 | 80.0* | 10.0 | 13.5 | 12.2 | 4.9 | 4.6
O=C1CCCCCCCN1Cc1ccccc1 | -3.2 | -0.8 | 14.5 | -6.3 | -14.1 | x | x | x | x | x
O=C(Nc1cccc(Oc2ccc(C(=O)O)c(C(=O)O)c2)c1)c1ccc(-c2ccccc2)cc1 | 44.0 | 3.2 | 6.6 | 2.3 | 71.7* | 51.2* | 39.3 | 64.3* | 50.5* | 68.2*
SMILES | SENP8 block-1 | SENP1 inh | SENP8 block-2 | SENP7 block | SENP6 inh | SENP8 confirm | SENP6 conf | SENP7 conf | Casp3 select | Luc interf
CC1(c2ccc(OC(F)F)cc2)NC(=O)N(CC(=O)N2CCN(C(=O)c3ccco3)CC2)C1=O (centres undefined) | 7.1 | 0.1 | 16.4 | 8.9 | 8.2 | x | x | x | x | x
Cc1cc(C)n2nc(C(=O)OCC(=O)Nc3cc(S(=O)(=O)N4CCOCC4)ccc3Cl)nc2n1 | x | 1.1 | 5.9 | x | x | x | x | x | x | x
Cc1cccc(CSc2cn(CC(=O)N3CCOCC3)c3ccccc23)c1 | 71.6* | 0.6 | 19.0 | 74.1* | 64.5* | 87.2* | 86.7* | 95.9* | 69.5* | 59.1*
O=C(NCCSc1ccccc1)c1ccc(Br)cc1 | 27.1 | 0.8 | 15.3 | 47.0 | 67.6* | 52.5* | 48.8 | 75.9* | 44.6 | 14.7
Cc1cc(Nc2ccc(F)cc2)c2ccccc2n1 | x | -3.9 | -64.5 | x | x | x | x | x | x | x
Cc1ccnc(NC(=O)c2ccc3c(c2)NC(=O)C(C)S3)c1 (centres undefined) | 41.3 | 4.0 | 5.2 | 24.8 | 55.3* | 19.9 | 35.7 | 27.2 | 36.0 | 33.6
O=C(CN(c1ccc2c(c1)OCCO2)S(=O)(=O)c1ccccc1)N1CCN(Cc2ccccc2)CC1 | -5.8 | 1.3 | 2.1 | -9.0 | -15.5 | x | x | x | x | x
Cc1ccc(-n2nc3ccc(N)cc3n2)cc1C | 81.6* | -25.7 | -445.8 | 32.1 | 91.5* | -5.4 | 94.0* | 101.3* | 82.4* | 52.3*
Cc1c(OC(C)C(=O)NCCCn2ccnc2)ccc2c3c(c(=O)oc12)CCC3 (centres undefined) | -9.7 | -25.8 | -234.4 | 1.6 | -3.9 | x | x | x | x | x
c1ccc(CCNc2ncnc3c2cnn3-c2ccccc2)cc1 | 43.6 | 0.9 | 7.6 | -0.1 | 57.9* | 58.2* | 51.2* | 82.3* | 38.8 | 37.4
Cc1ccc(S(=O)(=O)N2C[C@H]3C(=O)C[C@@H](c4ccc(Cl)cc4)N(S(=O)(=O)c4ccccc4C)[C@H]3C[C@H]2c2ccccc2)cc1 | x | -2.0 | -12.9 | x | x | x | x | x | x | x
CCC(=O)Nc1cccc(-c2ccc(N3CCN(C)CC3)nn2)c1 | -6.4 | 1.0 | 6.9 | 2.7 | -1.5 | x | x | x | x | x
CC1(C(=O)NS(=O)(=O)c2ccc(C#N)cc2)CCN1C(=O)CC1CCCCC1 (centres undefined) | x | 0.4 | -160.0 | x | x | x | x | x | x | x
Cn1cc(-c2csc(C(O)c3ccc(F)cc3)n2)cn1 (centres undefined) | x | -2.2 | 9.7 | x | x | x | x | x | x | x
CC(=O)NN1C(=O)/C(=C/c2ccc(Br)o2)SC1=S | -5.5 | 42.8* | 44.4* | -5.9 | -1.3 | x | x | x | x | x
CCC(C)(C)C1CCC2(CC1)NC(=O)N(CC(=O)N(C)Cc1ccc3c(c1)OCCO3)C2=O (centres undefined) | 3.3 | 3.1 | 0.2 | 2.1 | -1.9 | x | x | x | x | x
